Test results taken from ChEMBL document CHEMBL1828575, “Design, synthesis and antiproliferative activities of biarylolefins based on polyhydroxylated and carbohydrate scaffolds” (Eur J Med Chem, 2011).

Legend:
Format in all cases: functional
[1] = tested on: UACC-257; assay: Antitumor activity against human UACC257 cells after 48 hrs by SRB assay; conditions: UACC-257, 48 h
Method in brief: (§1)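 NCI60 panel cells grown in RPMI 1640 with 5% FBS and 2 mM L-glutamine, plated at 5000–40,000 cells/well and preincubated 24 h at 37 °C, 5% CO₂. Compound was added from DMSO at five concentrations, 10-fold or 1/2 log dilutions, then incubated 48 h.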

[2] = tested on: NCI/ADR-RES; assay: Antitumor activity against human NCI/ADR-RES cells after 48 hrs by SRB assay
Method in brief: (§2)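 NCI60 panel in RPMI 1640 with 5% FBS and 2 mM L-glutamine. Cells were plated at 5000–40,000/well by doubling time, held 24 h, then time-zero plates were TCA-fixed. Five concentrations (10-fold or half-log dilutions of DMSO stocks) were applied for 48 h at 37 °C, 5% CO2. Cells were fixed with cold TCA (10% final adherent, 16% suspension) and stained with 0.4% SRB. Bound dye was dissolved in 10 mM Tris and read at 515 nm. GI50, TGI and LC50 were calculated per line.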

[3] = tested on: PC-3; assay: Cytotoxicity against human PC3 cells assessed as cellular growth at 10 uM after 48 hrs by SRB assay
Method in brief: (§3)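 NCI-60 panel lines grown in RPMI 1640 with 5% FBS and 2 mM L-glutamine. Plated at 5000–40,000 cells/well and preincubated 24 h at 37 °C, 5% CO₂, with time-zero plates fixed in TCA. Compounds, dissolved in DMSO and diluted in medium, were applied for 48 h. Cells were TCA-fixed (10% final for adherent, 16% for suspension) and stained with 0.4% SRB in 1% acetic acid. Dye was solubilised in 10 mM Tris base and read at 515 nm; growth was expressed as a percentage of untreated control.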

[4] = tested on: SF-268; assay: Antitumor activity against human SF268 cells after 48 hrs by SRB assay; conditions: SF-268, 48 h; for CC50: read-out: pLC50 (the source's name) (converted); method in brief: as §2
[5] = tested on: SNB-19; assay: Antitumor activity against human SNB19 cells after 48 hrs by SRB assay; conditions: SNB-19, 48 h; for CC50: read-out: LC50 (the source's name); method in brief: as §1
[6] = tested on: A498; assay: Antitumor activity against human A498 cells after 48 hrs by SRB assay; conditions: A498, 48 h; method in brief: as §2
[7] = tested on: SF-295; assay: Antitumor activity against human SF295 cells after 48 hrs by SRB assay; conditions: SF-295, 48 h; method in brief: as §2
[8] = tested on: OVCAR-4; assay: Antitumor activity against human OVCAR4 cells after 48 hrs by SRB assay; conditions: OVCAR-4, 48 h; method in brief: as §2
[9] = tested on: HT-29; assay: Cytotoxicity against human HT-29 cells assessed as cellular growth at 10 uM after 48 hrs by SRB assay
Method in brief: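 NCI60 single-dose screen of cells in RPMI 1640 with 5% FBS and 2 mM L-glutamine, preincubated 24 h at 37 °C, 5% CO₂. Cells were then exposed 48 h to compound added from DMSO stock. TCA-fixed, stained with 0.4% SRB in 1% acetic acid, dye solubilised in 10 mM Tris base and read at 515 nm. Growth is given as percent of untreated control.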

[10] = tested on: SF-539; assay: Cytotoxicity against human SF539 cells assessed as cellular growth at 10 uM after 48 hrs by SRB assay; method in brief: as §3
[11] = tested on: SK-OV-3; assay: Cytotoxicity against human SKOV3 cells assessed as cellular growth at 10 uM after 48 hrs by SRB assay; method in brief: as §3
[12] = tested on: SK-MEL-28; assay: Antitumor activity against human SK-MEL-28 cells after 48 hrs by SRB assay; conditions: SK-MEL-28, 48 h; for CC50: read-out: pLC50 (the source's name) (converted); method in brief: as §1
[13] = tested on: MDA-MB-435; assay: Cytotoxicity against human MDA-MB-435 cells assessed as cellular growth at 10 uM after 48 hrs by SRB assay; method in brief: as §3
[14] = tested on: K562; assay: Antitumor activity against human K562 cells after 48 hrs by SRB assay; conditions: K562, 48 h; method in brief: as §2
[15] = tested on: U-251; assay: Antitumor activity against human U251 cells after 48 hrs by SRB assay; conditions: U-251, 48 h; for CC50: read-out: LC50 (the source's name); method in brief: as §1
[16] = tested on: NCI-H522; assay: Antitumor activity against human NCI-H522 cells after 48 hrs by SRB assay; conditions: NCI-H522, 48 h; for CC50: read-out: LC50 (the source's name); method in brief: as §2
[17] = tested on: LOX IMVI; assay: Antitumor activity against human LOXIMVI cells after 48 hrs by SRB assay; conditions: for CC50: read-out: LC50 (the source's name); method in brief: as §2
[18] = tested on: OVCAR-5; assay: Antitumor activity against human OVCAR5 cells after 48 hrs by SRB assay; conditions: OVCAR-5, 48 h; method in brief: as §2
[19] = Cytotoxicity against human NCI60 cells assessed as cellular growth at 10 uM after 48 hrs by SRB assay relative to untreated control; method in brief: as §3
[20] = tested on: NCI-H23; assay: Antitumor activity against human NCI-H23 cells after 48 hrs by SRB assay; conditions: NCI-H23, 48 h; method in brief: as §2
[21] = tested on: SNB-19; assay: Cytotoxicity against human SNB19 cells assessed as cellular growth at 10 uM after 48 hrs by SRB assay; method in brief: as §3
[22] = read-out: LC50 (the source's name)
[23] = read-out: pLC50 (the source's name) (converted)

## COc1cc(/C(=C2\O[C@@H]([C@H]3COC(C)(C)O3)[C@H]3OC(C)(C)O[C@@H]23)c2ccc3ccccc3c2)cc(OC)c1OC
[1]; read-out: GI50
  GI50: 4.28 µM
[1]; [22]
  CC50: > 100 µM
[1]; read-out: TGI
  TGI: 23.8 µM
[1]; read-out: pGI50 (converted)
  GI50: 4.27 µM
[1]; [23]
  CC50: > 100 µM
[1]; read-out: pTGI (converted)
  TGI: 24 µM
[2]
  GI50: 4.26 µM
  LC50: > 100 µM
  TGI: 22.3 µM
[3]
  Activity: 26.98%
[4]
  LC50 (concentration killing 50% of cells relative to time zero): > 100 µM
  CC50: > 100 µM
[4]; read-out: GI50
  GI50: 3.13 µM
[4]; read-out: TGI
  TGI: 15.9 µM
[4]; read-out: pGI50 (converted)
  GI50: 3.09 µM
[4]; read-out: pTGI (converted)
  TGI: > 100 µM
[5]
  GI50: 2490 nM
  TGI: 6.08 µM
  CC50: > 100 µM
[6]; read-out: GI50
  GI50: 17.8 µM
[6]; [22]
  CC50: > 100 µM
[6]; read-out: TGI
  TGI: 74.6 µM
[6]; read-out: pGI50 (converted)
  GI50: 4.37 µM
[6]; [23]
  CC50: > 100 µM
[6]; read-out: pTGI (converted)
  TGI: > 100 µM
[7]; read-out: GI50
  GI50: 6.92 µM
[7]; [22]
  CC50: > 100 µM
[7]; read-out: TGI
  TGI: 52.1 µM
[7]; read-out: pGI50 (converted)
  GI50: 6.92 µM
[7]; [23]
  CC50: > 100 µM
[7]; read-out: pTGI (converted)
  TGI: 52.5 µM
[8]; read-out: GI50
  GI50: 2.82 µM
[8]; [22]
  CC50: > 100 µM
[8]; read-out: TGI
  TGI: 6.02 µM
[8]; read-out: pGI50 (converted)
  GI50: 14.1 µM
[8]; [23]
  CC50: > 100 µM
[8]; read-out: pTGI (converted)
  TGI: 11 µM
[9]
  Activity: 40.98%
[10]
  Activity: 26.42%
[11]
  Activity: 51.39%
[12]
  LC50 (50% lethal concentration): > 100 µM
  CC50: > 100 µM
[12]; read-out: GI50
  GI50: 2.86 µM
[12]; read-out: TGI
  TGI: 96.5 µM
[12]; read-out: pGI50 (converted)
  GI50: 2.88 µM
[12]; read-out: pTGI
  TGI: > 100 µM
[13]
  Activity: 26.19%
[14]; read-out: GI50
  GI50: 4.02 µM
[14]; [22]
  CC50: > 100 µM
[14]; read-out: TGI
  TGI: > 100 µM
[14]; read-out: pGI50 (converted)
  GI50: 3.98 µM
[14]; [23]
  CC50: > 100 µM
[14]; read-out: pTGI
  TGI: > 100 µM
[15]
  GI50: 3.12 µM
  TGI: 11.8 µM
  CC50: > 100 µM
[16]
  GI50: 2260 nM
  TGI: 6.54 µM
  CC50: > 100 µM
[17]
  GI50: 3.39 µM
  TGI: 19.8 µM
  CC50: > 100 µM
[18]; read-out: GI50
  GI50: 14 µM
[18]; [22]
  CC50: > 100 µM
[18]; read-out: TGI
  TGI: > 100 µM
[18]; read-out: pGI50 (converted)
  GI50: 3.89 µM
[18]; [23]
  CC50: > 100 µM
[18]; read-out: pTGI (converted)
  TGI: 7.94 µM
[19]
  Activity: 30%
[20]; read-out: GI50
  GI50: 5.43 µM
[20]; [22]
  CC50: > 100 µM
[20]; read-out: TGI
  TGI: > 100 µM
[20]; read-out: pGI50 (converted)
  GI50: 5.37 µM
[20]; [23]
  CC50: > 100 µM
[20]; read-out: pTGI (converted)
  TGI: > 100 µM
[21]
  Activity: 29%

## COc1ccc(/C(=C2\O[C@@H]([C@H]3COC(C)(C)O3)[C@H]3OC(C)(C)O[C@@H]23)c2cc(OC)c(OC)c(OC)c2)cc1O
[1]; read-out: GI50
  GI50: 39.4 µM
[1]; [22]
  CC50: > 100 µM
[1]; read-out: TGI
  TGI: > 100 µM
[1]; read-out: pGI50 (converted)
  GI50: 39.8 µM
[1]; [23]
  CC50: > 100 µM
[1]; read-out: pTGI (converted)
  TGI: > 100 µM
[2]
  GI50: 4.26 µM
  LC50: > 100 µM
  TGI: 22.3 µM
[3]
  Activity: 29.4%
[4]
  LC50 (concentration killing 50% of cells relative to time zero): > 100 µM
  CC50: > 100 µM
[4]; read-out: GI50
  GI50: 7.96 µM
[4]; read-out: TGI
  TGI: 53.6 µM
[4]; read-out: pGI50 (converted)
  GI50: 7.94 µM
[4]; read-out: pTGI (converted)
  TGI: 53.7 µM
[5]
  GI50: 2490 nM
  TGI: 6.08 µM
  CC50: > 100 µM
[6]; read-out: GI50
  GI50: 32.1 µM
[6]; [22]
  CC50: > 100 µM
[6]; read-out: TGI
  TGI: 97.4 µM
[6]; read-out: pGI50 (converted)
  GI50: 32.4 µM
[6]; [23]
  CC50: > 100 µM
[6]; read-out: pTGI (converted)
  TGI: 97.7 µM
[7]; [22]
  CC50: > 100 µM
[7]; read-out: TGI
  TGI: 43.8 µM
[7]; read-out: pGI50 (converted)
  GI50: 18.6 µM
[7]; [23]
  CC50: > 100 µM
[7]; read-out: pTGI (converted)
  TGI: 43.7 µM
[8]; read-out: GI50
  GI50: 37.5 µM
[8]; [22]
  CC50: > 100 µM
[8]; read-out: TGI
  TGI: > 100 µM
[8]; read-out: pGI50 (converted)
  GI50: 37.2 µM
[8]; [23]
  CC50: > 100 µM
[8]; read-out: pTGI (converted)
  TGI: > 100 µM
[9]
  Activity: 113.24%
[10]
  Activity: 21.53%
[11]
  Activity: 90.14%
[12]
  LC50 (50% lethal concentration): > 100 µM
  CC50: > 100 µM
[12]; read-out: GI50
  GI50: 10.6 µM
[12]; read-out: TGI
  TGI: > 100 µM
[12]; read-out: pGI50 (converted)
  GI50: 10.5 µM
[12]; read-out: pTGI
  TGI: > 100 µM
[13]
  Activity: -10.2%
[14]; read-out: GI50
  GI50: 6.28 µM
[14]; [22]
  CC50: > 100 µM
[14]; read-out: TGI
  TGI: > 100 µM
[14]; read-out: pGI50 (converted)
  GI50: 6.31 µM
[14]; [23]
  CC50: > 100 µM
[14]; read-out: pTGI
  TGI: > 100 µM
[15]
  GI50: 3.12 µM
  TGI: 11.8 µM
  CC50: > 100 µM
[16]
  GI50: 2950 nM
  TGI: 7.54 µM
  CC50: 85.6 µM
[17]
  GI50: 3.39 µM
  TGI: 19.8 µM
  CC50: > 100 µM
[18]; read-out: GI50
  GI50: 59.6 µM
[18]; [22]
  CC50: > 100 µM
[18]; read-out: TGI
  TGI: > 100 µM
[18]; read-out: pGI50 (converted)
  GI50: 60.3 µM
[18]; [23]
  CC50: > 100 µM
[18]; read-out: pTGI (converted)
  TGI: > 100 µM
[19]
  Activity: 66%
[20]; read-out: GI50
  GI50: 21.8 µM
[20]; [22]
  CC50: > 100 µM
[20]; read-out: TGI
  TGI: 74.9 µM
[20]; read-out: pGI50 (converted)
  GI50: 20.9 µM
[20]; [23]
  CC50: > 100 µM
[20]; read-out: pTGI (converted)
  TGI: 74.1 µM
[21]
  Activity: 27.56%
